The results in this text go back to ChEMBL document CHEMBL4024708, “Recent synthetic and medicinal perspectives of dihydropyrimidinones: A review” (Eur J Med Chem, 2017).

For one data set, the system named is Rattus norvegicus. In words: Anti-inflammatory activity in rat assessed as inhibition of carrageenan-induced hind paw edema at 10 mg/kg, po pretreated for 1 hr followed by carrageenan challenge measured after 3 hrs by plethysmometer relative to control. In kind it is functional. Summed up: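 Albino rats; carrageenan-induced paw edema test after Winter et al., with diclofenac sodium as reference standard. Percentage reduction in inflammation recorded 3 h after carrageenan, relative to carrageenan-only animals.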
On the technique in general: In the carrageenan paw model, swelling and tenderness develop within hours.

The test system of another data set is Pseudomonas aeruginosa. As to the kind of experiment: Antibacterial activity against Pseudomonas aeruginosa MTCC 2581 by spectrophotometric method. Format: functional. Put shortly: (§1)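 Serial broth dilution, 200 to 15.625 μg/mL, in nutrient broth, sonicated 10 min. Inoculum gave a starting density of 10^3–10^4 CFU/mL. Flasks were shaken at 200 rpm and 37 °C, and growth followed by the rise in absorbance at 600 nm. MIC is the lowest concentration inhibiting the organism. Controls: compound without inoculum, and inoculum without compound.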

In another data set the test system is Staphylococcus aureus. In words: Antibacterial activity against Staphylococcus aureus MTCC 3160 by spectrophotometric method. Format: functional. Summed up: as §1
The target of data set [1] is T1, Alpha-1A adrenergic receptor (Homo sapiens, UniProt P35348).
T1 sequence (P35348 whole entry): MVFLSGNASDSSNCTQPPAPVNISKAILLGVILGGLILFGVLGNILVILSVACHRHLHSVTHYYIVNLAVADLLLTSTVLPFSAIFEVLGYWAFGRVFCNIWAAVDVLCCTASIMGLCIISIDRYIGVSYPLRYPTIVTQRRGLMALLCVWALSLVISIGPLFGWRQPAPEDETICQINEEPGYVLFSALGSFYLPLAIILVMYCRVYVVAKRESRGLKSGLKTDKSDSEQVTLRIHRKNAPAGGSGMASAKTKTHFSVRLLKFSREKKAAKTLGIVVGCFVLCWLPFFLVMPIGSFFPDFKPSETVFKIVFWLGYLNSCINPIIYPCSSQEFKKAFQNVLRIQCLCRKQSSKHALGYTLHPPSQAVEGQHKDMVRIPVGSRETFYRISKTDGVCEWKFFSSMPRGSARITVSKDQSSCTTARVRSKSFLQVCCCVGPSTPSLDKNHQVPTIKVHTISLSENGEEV
In words: Displacement of [125I]L-762,459 from recombinant human alpha1a adrenergic receptor expressed in mammalian cells measured after 1 hr. Format: cell-based.

The nature of data set [2]: Half-life in Beagle dog at 0.5 mg/kg, iv by LC-MS analysis. In kind it is ADME, organism-based, Canis lupus familiaris. The following applies: in vivo.
Data set [3] relates to Mus musculus. In words: Anticonvulsant activity in ip dosed maximal electroshock induced seizure mouse model assessed as suppression of hind limb tonic extension measured at 4 hrs post dose. The conditions noted are these: read-out: MED. In kind it is functional. Summed up:
(§2)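 Albino mice given the compound ip, suspended in 0.5% methyl cellulose–water, at 30, 100 and 300 mg/kg. Maximal electroshock by corneal electrodes: 50 mA, 60 Hz, 0.2 s. Abolition of hind limb tonic extension scored as protection. Value is the minimum dose active in half or more of the mice.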

In data set [4] the test system is Mus musculus. As to the kind of experiment: Anticonvulsant activity in ip dosed maximal electroshock induced seizure mouse model assessed as suppression of hind limb tonic extension measured at 0.5 hrs post dose. Format: functional. The following applies: read-out: MED. Summed up: as §2
Background: Protection in the maximal electroshock model is a classic sign of anticonvulsant action.

Data set [5] in a line: Antioxidant activity assessed as DPPH free radical scavenging activity at 12.5 ppm after 30 mins in dark by spectrophotometric method relative to control. In kind it is functional. Put shortly: (§3)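 DPPH (1,1-diphenyl-2-picrylhydrazyl) radical scavenging assay. The change in absorbance was read at 517 nm on a spectrophotometer. Activity is given as percent inhibition of the DPPH radical, calculated as (absorbance of control − absorbance of sample)/absorbance of control × 100.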
In general terms: Loss of DPPH colour is used to gauge radical scavenging.

The subject of the next data set is Escherichia coli. As to the kind of experiment: Antibacterial activity against Escherichia coli MTCC 443 by spectrophotometric method. Format: functional. Summed up:
as §1

The next data set deals with Klebsiella pneumoniae. In words: Antibacterial activity against Klebsiella pneumoniae MTCC 7028 by spectrophotometric method. In kind it is functional. Summed up:
as §1

Data set [6] is described as follows: Antioxidant activity assessed as cupric ion reducing activity by measuring increase in absorbance at 100 ppm by CUPRAC assay. In kind it is functional. Put shortly: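 CUPRAC assay. Sample solution was mixed with distilled water, at a pH close to 7. Reduction of Cu(II) to Cu(I) was followed as the increase in absorbance at 450 nm of the reaction mixture.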

Data set [7] can be described thus: Antioxidant activity assessed as DPPH free radical scavenging activity at 100 ppm after 30 mins in dark by spectrophotometric method relative to control. Format: functional. Summed up: as §3

SMILES strings stand for the structures. ≈ marks a conversion by molar mass, not a printed value.

As a reminder, the inhibition in vivo is how much of the control response was suppressed. As to `O=C(O)CC1=C(c2ccccc2)N=C(S)NC1c1ccccc1` (centres undefined), the inhibition in vivo at 10 mg/kg in the data set with Rattus norvegicus was determined as 17%.
A word on the MIC: it is the lowest concentration that inhibits growth of the organism. On to `CCC(=O)C1=C(C)NC(=O)NC1c1ccc([N+](=O)[O-])cc1` (centres undefined), for which the MIC fell in the range of 15.6 to 31.2 µg/mL (≈ 53.9 to 108 µM) with Pseudomonas aeruginosa and 62.5 to 125 µg/mL (≈ 216 to 432 µM) in the data set with Staphylococcus aureus.
Take `CCC(=O)C1=C(C)NC(=O)NC1c1cccc(OC)c1` (centres undefined): the minimal inhibitory concentration (MIC) in the data set with Pseudomonas aeruginosa (read-out: MIC) and in the data set with Staphylococcus aureus was 250 µg/mL (≈ 911 µM) each time.
In the case of `CCC(=O)C1=C(C)NC(=O)NC1c1ccccc1` (centres undefined), the minimum inhibitory concentration (MIC) against Pseudomonas aeruginosa was in the range of 15.6 to 31.2 µg/mL (≈ 63.9 to 128 µM); with Staphylococcus aureus it was 62.5 to 125 µg/mL (≈ 256 to 512 µM).
Turning to `CCCCC1NC(=O)NC(C)=C1C(=O)CC` (centres undefined), the minimal inhibitory concentration (MIC) in the data set with Pseudomonas aeruginosa (read-out: MIC) and against Staphylococcus aureus was 250 µg/mL (≈ 1110 µM) throughout.
For the compound `O=C(O)CC1=C(c2ccc(Cl)cc2)NC(=S)NC1c1cccs1` (centres undefined), the inhibition in vivo at 10 mg/kg with Rattus norvegicus is 16%.
Regarding `Cc1ccc(C2=C(CC(=O)O)C(c3ccc(Cl)cc3)NC(S)=N2)cc1` (centres undefined), in the data set on Rattus norvegicus, the inhibition in vivo at 10 mg/kg was found to be 22%.
Usually Ki stands for the equilibrium dissociation constant of an inhibitor or competing ligand from its target. `COCC1=C(C(=O)NCCCN2CCC(C#N)(c3ccc(C#N)cc3)CC2)[C@@H](c2ccc(F)c(F)c2)NC(=O)N1`: the Ki in data set [1] was 160 pM.
Regarding `O=C(O)CC1=C(c2ccccc2)N=C(S)NC1c1ccc(Cl)cc1` (centres undefined), the inhibition in vivo at 10 mg/kg in the data set on Rattus norvegicus is 30%.
A word on the half-life: it is the time needed for the level to fall by half in the phase considered. `COCC1=C(C(=O)NCCCN2CCC(c3ccc(F)cc3)CC2)[C@@H](c2ccc(F)c(F)c2)NC(=O)N1`: in data set [2], the half-life fell in the range of 7 to 8 h.
Regarding `CN(C)c1ccc(C2C=C(n3cc(-c4ccccc4)nc3-c3ccccc3)N=C(S)N2)cc1` (centres undefined), the minimal effective dose in the data set on Mus musculus [3] amounted to 300 mg/kg; in the data set with Mus musculus [4] it was 100 mg/kg.
Consider `NC(=O)N1c2ccccc2C=Cc2ccccc21` [CARBAMAZEPINE], for which the minimal effective dose in the data set on Mus musculus [3] came to 100 mg/kg.
Take `COc1ccc(C2C=C(n3nc(-c4ccccc4)nc3-c3ccccc3)N=C(S)N2)c(OC)c1` (centres undefined): the minimal effective dose was 300 mg/kg in the data set on Mus musculus [3] and 30 mg/kg in the data set on Mus musculus [4].
For `O=[N+]([O-])c1cccc(C2C=C(n3cc(-c4ccccc4)nc3-c3ccccc3)N=C(S)N2)c1` (centres undefined), the minimal effective dose with Mus musculus [3] turned out to be 300 mg/kg; in the data set with Mus musculus [4], 30 mg/kg.
For `SC1=NC(n2nc(-c3ccccc3)nc2-c2ccccc2)=CC(c2ccc(-c3ccccc3)cc2)N1` (centres undefined), the figures for the minimal effective dose in the data set with Mus musculus [3] and in the data set with Mus musculus [4] were 300 mg/kg and 100 mg/kg, respectively.
`Oc1ccc(C2C=C(n3nc(-c4ccccc4)nc3-c3ccccc3)N=C(S)N2)cc1` (centres undefined): the minimal effective dose in the data set with Mus musculus [3] came out at 300 mg/kg; in the data set with Mus musculus [4], 30 mg/kg.
For `COc1ccc(C2NC(=S)NC(c3ccc(C)cc3)=C2CC(=O)O)cc1` (centres undefined), the inhibition in vivo at 10 mg/kg in the data set with Rattus norvegicus was 33%.
`COc1ccc(C2C=C(n3cc(-c4ccccc4)nc3-c3ccccc3)N=C(S)N2)cc1` (centres undefined): the minimal effective dose stood at 300 mg/kg in the data set on Mus musculus [3] and 100 mg/kg in the data set on Mus musculus [4].
For the compound `CCC(=O)C1=C(C)NC(=O)NC1c1cc(Cl)cc(Cl)c1` (centres undefined), the Activity in [5] amounted to 17.3%. Moreover, the MIC was in the range of 15.6 to 31.2 µg/mL (≈ 49.8 to 99.6 µM) in the data set on Pseudomonas aeruginosa, 15.6 to 31.2 µg/mL (≈ 49.8 to 99.6 µM) against Escherichia coli and 31.2 to 62.5 µg/mL (≈ 99.8 to 200 µM) against Klebsiella pneumoniae.
Turning to `CCC(=O)C1=C(C)NC(=O)NC1c1cccc(Cl)c1` (centres undefined), the MIC in the data set on Pseudomonas aeruginosa (read-out: MIC) is 62.5 µg/mL (≈ 224 µM); against Escherichia coli it was 15.6 to 31.2 µg/mL (≈ 56 to 112 µM); in the data set on Klebsiella pneumoniae, 31.2 to 62.5 µg/mL (≈ 112 to 224 µM).
In the case of `O=c1c(O)c(-c2ccc(O)c(O)c2)oc2cc(O)cc(O)c12`, the Activity in data set [5] came to 55.3%; in data set [7], 82.3%. The absorbance in data set [6] amounted to 1.2.
Consider `CC1=C(C(=O)NCCCN2CCC(c3ccc(F)cc3)CC2)[C@@H](c2ccc(F)c(F)c2)N(C)C(=O)N1C`, for which the inhibitory constant (Ki) in [1] is 140 pM.
